Columns and labels:
[1] = biological target: T1, Polyunsaturated fatty acid 5-lipoxygenase (Rattus norvegicus, UniProt P12527); assay: Inhibition of 5-lipoxygenase in intact RBL-1 cell line; format: cell-based
T1 sequence (P12527 whole entry): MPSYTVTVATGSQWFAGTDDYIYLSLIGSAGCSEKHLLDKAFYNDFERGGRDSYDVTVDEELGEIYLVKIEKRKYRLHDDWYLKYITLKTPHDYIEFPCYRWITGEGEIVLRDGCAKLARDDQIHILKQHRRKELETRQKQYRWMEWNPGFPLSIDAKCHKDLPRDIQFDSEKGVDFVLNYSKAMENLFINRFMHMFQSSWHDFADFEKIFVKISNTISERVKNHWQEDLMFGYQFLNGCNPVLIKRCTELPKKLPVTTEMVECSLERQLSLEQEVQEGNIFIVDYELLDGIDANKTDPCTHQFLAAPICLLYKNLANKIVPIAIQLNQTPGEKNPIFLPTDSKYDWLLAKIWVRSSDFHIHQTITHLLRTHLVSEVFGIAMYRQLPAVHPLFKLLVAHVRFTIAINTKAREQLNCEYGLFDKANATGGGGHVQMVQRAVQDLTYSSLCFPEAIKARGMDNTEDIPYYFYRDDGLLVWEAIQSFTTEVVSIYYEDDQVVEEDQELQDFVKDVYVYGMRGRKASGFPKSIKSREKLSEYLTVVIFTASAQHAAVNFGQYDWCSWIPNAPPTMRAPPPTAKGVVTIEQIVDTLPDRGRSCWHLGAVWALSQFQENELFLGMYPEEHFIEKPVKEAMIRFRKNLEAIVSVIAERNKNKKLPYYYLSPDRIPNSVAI
Method in brief: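 RBL-1 cells at 2 × 10⁶ cells/mL were held in PBS with 1.0 mM Ca²⁺. They were incubated with or without inhibitor for 7 min at 37 °C, with 5 μM ionophore A-23187. LTB₄ was measured by radioimmunoassay. IC50 came from regression of percent inhibition against inhibitor concentration; otherwise percent inhibition at the highest concentration tested was given.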

Rattus norvegicus [2] = assay: In vivo ulcerogenicity was determined after peroral administration in rat; format: functional
Method in brief: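 Rats were dosed orally. The ulcerogenic dose (UD50) was taken as the oral dose in mg/kg that produced ulcers in 50% of the rats tested.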

Rattus norvegicus [3] = assay: In vivo percent inhibition of mycobacterium foot-pad edema (MFE) after peroral administration was determined.; format: functional
Method in brief: (§1)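 Compounds were given orally to rats at the stated doses in mg/kg. Groups held 7–14 animals each. Foot-pad edema was scored as percent inhibition against controls, or as the dose giving a set level of inhibition (ID25 or ID40).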

Rattus norvegicus [4] = assay: In vivo ulcerogenicity was determined after peroral administration at a dose of 200 mg/kg in rat; No significant ulceration; format: functional, organism-based; design: dose 200 mg/kg
Rattus norvegicus [5] = organism: Rattus norvegicus; assay: Relative binding affinity to 5-lipoxygenase and cyclooxygenase
Rattus norvegicus [6] = assay: In vivo percent inhibition of carrageenan foot-pad edema (CFE) after peroral administration was determined.; format: functional; method in brief: as §1

Row | IC50 ([1]; read-out: IC50) [µM] | IC50 ratio (Rattus norvegicus [5]) | SMILES | ID40 (Rattus norvegicus [3]) [mg/kg] | further results
1 | > 100 |  | COc1ccc2c(c1)c(CC(=O)O)c(C)n2C(=O)c1ccc(Cl)cc1 [INDOMETHACIN] | 0.21 | UD50 (Rattus norvegicus [2]): 5.4 mg/kg
2 |  |  | Cc1ccc(Cl)c(Nc2ccccc2C(=O)NO)c1Cl | 27 | UD50 (Rattus norvegicus [4]): No significant inhibition
3 |  |  | COc1ccc2c(c1)c(CC(=O)N(O)C(C)C)c(C)n2C(=O)c1ccc(Cl)cc1 | 0.82 | UD50 (Rattus norvegicus [4]): No significant inhibition
4 | 1.2 | 0.06 | CC(C)Cc1ccc(C(C)C(=O)N(C)O)cc1 (centres undefined) |  | 
5 | 20 | 2 | CC(C)Cc1ccc(C(C)C(=O)NO)cc1 (centres undefined) [IBUPROXAM] |  | 
6 | > 32 | > 5.5 | CONC(=O)C(C)c1ccc(CC(C)C)cc1 (centres undefined) |  | 
7 |  |  | CC(C)Cc1ccc(C(C)C(=O)O)cc1 (centres undefined) [IBUPROFEN] |  | IC50 ([1]; rbl-1): No significant inhibition
8 |  | 6.8 | COc1ccc2c(c1)c(CC(=O)NO)c(C)n2C(=O)c1ccc(Cl)cc1 [OXAMETACIN] |  | UD50 (Rattus norvegicus [2]): 103 mg/kg
9 | 26 |  | CONC(=O)CC1=C(C)/C(=C/c2ccc([S+](C)[O-])cc2)c2ccc(F)cc21 (centres undefined) |  | 
10 |  | > 120 | CONC(=O)Cc1c(C)n(C(=O)c2ccc(Cl)cc2)c2ccc(OC)cc12 |  | UD50 (Rattus norvegicus [2]): 42 mg/kg
11 |  |  | Cc1ccc(Cl)c(Nc2ccccc2C(=O)N(C)O)c1Cl | 2.5 | UD50 (Rattus norvegicus [4]): No significant inhibition; ID25 (Rattus norvegicus [6]): 0.2 mg/kg
12 |  |  | CONC(=O)c1ccccc1Nc1c(Cl)ccc(C)c1Cl | 24 | UD50 (Rattus norvegicus [4]): No significant inhibition; ID25 (Rattus norvegicus [6]): 1.3 mg/kg
13 |  |  | Cc1ccc(Cl)c(Nc2ccccc2C(=O)[O-])c1Cl.O.[Na+] [MECLOFENAMATE SODIUM] | 0.39 | UD50 (Rattus norvegicus [2]): 36 mg/kg; ID25 (Rattus norvegicus [6]): 8.2 mg/kg
14 | > 100 |  | CC1=C(CC(=O)O)c2cc(F)ccc2/C1=C\c1ccc([S+](C)[O-])cc1 (centres undefined) |  | 

— ChEMBL document CHEMBL1124859, “Nonsteroidal antiinflammatory drug hydroxamic acids. Dual inhibitors of both cyclooxygenase and 5-lipoxygenase” (J Med Chem, 1990)
